Results from ChEMBL document CHEMBL1132342, “Novel hypotensive agents from Verbesina caracasana. 6. Synthesis and pharmacology of caracasandiamide” (1999).
Values joined by “and” are separate entries in the source; they are usually repeats but may differ in a detail not shown here. Equal values may be shown once.

How the values were obtained:
Rattus norvegicus [1] = test: Change in heart rate after iv administration of 200 ug/Kg in anesthetized rats; format: functional
In short: (§1)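 Adult male Wistar rats under ip ethylurethane (10% w/v in saline, 1 mL/kg) with tracheal cannula and spontaneous breathing, kept at 37 °C. Arterial BP was recorded by femoral artery catheter; compound in saline (50 µL) was given via femoral vein at 50–3200 µg/kg, ratio 2.0. Peak change is given as mean ± SE, n = 12 (n = 7 at 3200 µg/kg).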

Rattus norvegicus [2] = test: Change in systolic blood pressure after iv administration of 1600 ug/Kg in the presence of acetylcholine (agonist) in anesthetized rats; format: functional, Artery
Rattus norvegicus [3] = test: Change in heart rate after iv administration of 400 ug/Kg in anesthetized rats; format: functional; in short: as §1
Rattus norvegicus [4] = test: Change in systolic blood pressure after iv administration of 800 ug/Kg compound (treatment with hexamethonium (5 mg/Kg, iv)in anesthetized rats; format: functional, Artery
In short: (§2)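 Anesthetized rats, n = 6 per group, received iv doses of 200–1600 µg/kg (ratio 2.0) either alone (control) or under pretreatment: continuous iv papaverine infusion 1 mg/kg/min, reserpine 5 mg/kg/day ip for 2 days, or hexamethonium 5 mg/kg iv. Peak changes in BP, heart rate and dP/dt recorded; means ± SE, p < 0.05 versus control.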

Rattus norvegicus [5] = test: Change in stroke volume after iv administration of 1600 ug/Kg in anesthetized rats; format: functional
In short: (§3)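 Male Wistar rats (299 ± 3 g) were anesthetized with ethylurethane ip, tracheally cannulated and breathing spontaneously, at 37 °C, and stabilized for 60 min. Doses of 50-3200 µg/kg (ratio 2.0) in saline were injected by femoral vein, 50 µL each. Recordings: femoral arterial BP, electromagnetic abdominal-aortic flow, SV from integrated pulsatile flow, polygraphic RF. Peak changes, mean ± SE, n = 12 (n = 7 at 3200).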

Rattus norvegicus [6] = test: Change in heart rate after iv administration of 800 ug/kg compound (treatment with reserpine(5 mg/kg/day for 2 days, ip))in anesthetized rats; format: functional
In short: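 Urethane-anesthetized male Wistar rats, 6 per group, received iv doses of 200-1600 µg/kg (ratio 2.0) given alone or under a pretreatment. Pretreatments were continuous iv papaverine infusion (1 mg/kg/min), reserpine 5 mg/kg/day ip for 2 days, or hexamethonium 5 mg/kg iv. Peak changes in femoral arterial BP and HR were recorded; values are mean ± SE.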

Rattus norvegicus [7] = test: Change in respiratory frequency after iv administration of 400 ug/Kg in anesthetized rats; format: functional; in short: as §3
Rattus norvegicus [8] = test: Change in diastolic blood pressure after iv administration of 50 ug/Kg in anesthetized rats; format: functional, Artery; in short: as §1
Rattus norvegicus [9] = test: Maximum rate of rise of the left ventricular isovolumetric pressure was measured after iv administration of 1600 ug/Kg in anesthetized rats; format: functional, Heart left ventricle
In short: (§4)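 Urethane-anesthetized (10% w/v, […] ip in saline) adult male Wistar rats, trachea cannulated, breathing spontaneously, 37 °C. Femoral artery catheter for blood pressure, femoral vein for dosing. Sequential iv doses 50–3200 µg/kg (ratio 2.0) in saline, each given after parameters returned to baseline. Peak changes recorded; means ± SE, n = 12 (n = 7 at 3200 µg/kg).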

Rattus norvegicus [10] = test: Change in systolic blood pressure after iv administration of 1600 ug/Kg in the presence of noradrenaline (agonist) in anesthetized rats; format: functional, Artery
Rattus norvegicus [11] = test: Maximum rate of rise of the left ventricular isovolumetric pressure was measured after iv administration of 4.12 uM/kg in anesthetized rats; ratio given for dP/dt; format: functional, Heart left ventricle
Rattus norvegicus [12] = test: Change in diastolic blood pressure after iv administration of 1600 ug/Kg compound (treatment with reserpine(5 mg/kg/day for 2 days, ip)in anesthetized rats; format: functional, Artery
In short: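 In anesthetized male Wistar rats, responses to iv compound (200–1600 µg/kg, ratio 2.0) were measured alone and under three pretreatments: continuous iv papaverine infusion (1 mg/kg/min), ip reserpine (5 mg/kg/day for 2 days), or iv hexamethonium (5 mg/kg). Peak changes are given as mean ± SE, n = 6 per group; p < 0.05 versus control.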

Rattus norvegicus [13] = test: Maximum rate of rise of the left ventricular isovolumetric pressure was measured after iv administration of 400 ug/Kg in the presence of adrenaline (agonist) in anesthetized rats; format: functional, Heart left ventricle
In short: (§5)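 Anesthetized male Wistar rats, two groups of 8, received 400 or 1600 µg/kg iv. Before and after this dose, iv agonist challenges were given: noradrenaline 1 µg/kg, adrenaline, acetylcholine 2.50 µg/kg, or isoprenaline. Systolic/diastolic BP, heart rate and dP/dt responses were recorded before (control) and after dosing; significance was set at p < 0.05 versus control.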

Rattus norvegicus [14] = test: Maximum rate of rise of the left ventricular isovolumetric pressure was measured after iv administration of 200 ug/Kg in anesthetized rats; format: functional, Heart left ventricle; in short: as §4
Rattus norvegicus [15] = test: Change in diastolic blood pressure after iv administration of 400 ug/Kg in the presence of noradrenaline (agonist) in anesthetized rats; format: functional, Artery
In short: (§6)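 Urethane-anesthetized male Wistar rats (16 rats, two equal groups) received 400 or 1600 µg/kg compound iv. Cardiovascular responses to iv agonist boluses (noradrenaline 1 µg/kg, acetylcholine 2.50 µg/kg, adrenaline, isoprenaline) were measured before and after compound dosing. Peak responses are given as mean ± SE; p < 0.05 versus control mean.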

Rattus norvegicus [16] = test: Change in systolic blood pressure after iv administration of 4.12 uM/kg in anesthetized rats; format: functional, Artery
In short: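 Doses were 4.12 µM/kg (two agents), guanethidine 25, clonidine 0.108, hexamethonium 12, reserpine 8, papaverine 5 and histamine […]. Peak changes in systolic BP or HR were recorded.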

Rattus norvegicus [17] = test: Change in heart rate after iv administration of 50 ug/Kg in anesthetized rats; format: functional; in short: as §3
Rattus norvegicus [18] = test: Change in mean aortic flow after iv administration of 3200 ug/Kg in anesthetized rats; format: functional; in short: as §3
Rattus norvegicus [19] = test: Maximum rate of rise of the left ventricular isovolumetric pressure after iv administration of 800 ug/Kg compound (treatment with hexamethonium (5 mg/Kg, iv)in anesthetized rats; format: functional, Heart left ventricle; in short: as §2
Rattus norvegicus [20] = test: Change in diastolic blood pressure after iv administration of 100 ug/Kg in anesthetized rats; format: functional, Artery; in short: as §1
Rattus norvegicus [21] = test: Change in mean aortic flow after iv administration of 200 ug/Kgin anesthetized rats; format: functional; in short: as §3
Rattus norvegicus [22] = test: Change in diastolic blood pressure after iv administration of 400 ug/Kg in anesthetized rats; format: functional, Artery; in short: as §1
Rattus norvegicus [23] = test: Change in systolic blood pressure after iv administration of 1600 ug/Kg in anesthetized rats; format: functional, Artery; in short: as §3
Rattus norvegicus [24] = test: Change in diastolic blood pressure after iv administration of 400 ug/Kg in the presence of acetylcholine (agonist) in anesthetized rats; format: functional, Artery; in short: as §6
Rattus norvegicus [25] = test: Change in systolic blood pressure after iv administration of 400 ug/Kg in the presence of acetylcholine (agonist) in anesthetized rats; format: functional, Artery; in short: as §5

Structure (SMILES): COc1ccc(C2C(c3ccc(OC)c(OC)c3)[C@H](C(=O)NCCCC/N=C(\N)NCC=C(C)C)[C@@H]2C(=O)NCCCC/N=C(\N)NCC=C(C)C)cc1OC (stereo partly specified) [CARACASANDIAMIDE]
- Change in heart rate (Rattus norvegicus [1]): -4%
- Heart rate (Rattus norvegicus [1]): -13 beats min-1
- BP (Rattus norvegicus [2]): -38 mmHg
- Change in heart rate (Rattus norvegicus [3]): -4%
- Heart rate (Rattus norvegicus [3]): -16 beats min-1
- BP (Rattus norvegicus [4]): -50 mmHg
- Change in stroke volume (Rattus norvegicus [5]): -48%
- Stroke volume (Rattus norvegicus [5]): -97 µL
- Heart rate (Rattus norvegicus [6]): -9 beats min-1
- Change in respiratory frequency (Rattus norvegicus [7]): -3 beats min-1 and -3%
- BP (Rattus norvegicus [8]): 10 mmHg
- Change in BP (Rattus norvegicus [8]): 13%
- Change in dP/dt (Rattus norvegicus [9]): 60%
- dP/dt (Rattus norvegicus [9]): 3676 mmHg s-1
- BP (Rattus norvegicus [10]): 24 mmHg
- dP/dt (Rattus norvegicus [11]): 3990 mmHg s-1
- BP (Rattus norvegicus [12]): -15 mmHg
- dP/dt (Rattus norvegicus [13]): 6848 mmHg s-1
- Change in dP/dt (Rattus norvegicus [14]): 22%
- dP/dt (Rattus norvegicus [14]): 1369 mmHg s-1
- BP (Rattus norvegicus [15]): 15 mmHg
- BP (Rattus norvegicus [16]): -43 mmHg
- Change in heart rate (Rattus norvegicus [17]): -3%
- Heart rate (Rattus norvegicus [17]): -9 beats min-1
- Change in mean aortic flow (Rattus norvegicus [18]): -56%
- Mean aortic flow (Rattus norvegicus [18]): -41 mL/min
- dP/dt (Rattus norvegicus [19]): 4965 mmHg s-1
- BP (Rattus norvegicus [20]): 10 mmHg
- Change in BP (Rattus norvegicus [20]): 13%
- Mean aortic flow (Rattus norvegicus [21]): -14 mL/min
- BP (Rattus norvegicus [22]): -17 mmHg
- Change in BP (Rattus norvegicus [22]): -22%
- BP (Rattus norvegicus [23]): -41 mmHg
- Change in BP (Rattus norvegicus [23]): -39%
- BP (Rattus norvegicus [24]): -45 mmHg
- BP (Rattus norvegicus [25]): -27 mmHg
